The record followed here is ChEMBL document CHEMBL4725313, “Development of phenylthiourea derivatives as allosteric inhibitors of pyoverdine maturation enzyme PvdP tyrosinase” (Bioorg Med Chem Lett, 2020).

Activity calls are given as the source filed them. The calls are words filed in the database; no cut-off is given here.

The nature of data set [1]: Inhibition of Pseudomonas aeruginosa PvdP tyrosinase.
Data set [2] concerns Pseudomonas aeruginosa. The data set is described as follows: Non-competitive inhibition of Pseudomonas aeruginosa PvdP tyrosinase assessed as Vmax at 0.2 uM by Lineweaver-Burk double reciprocal plot analysis (reference value: 0.0155 1/min).
Data set [3] deals with Pseudomonas aeruginosa. The data set is described as follows: Non-competitive inhibition of Pseudomonas aeruginosa PvdP tyrosinase assessed as Vmax at 0.5 uM by Lineweaver-Burk double reciprocal plot analysis (reference value: 0.0155 1/min).
For data set [4], the system named is Pseudomonas aeruginosa. The data set is described as follows: Non-competitive inhibition of Pseudomonas aeruginosa PvdP tyrosinase assessed as Km at 0.2 uM by Lineweaver-Burk double reciprocal plot analysis (reference value: 1.136 mM).
The subject of data set [5] is Pseudomonas aeruginosa. The data set can be described thus: Non-competitive inhibition of Pseudomonas aeruginosa PvdP tyrosinase assessed as Km at 0.5 uM by Lineweaver-Burk double reciprocal plot analysis (reference value: 1.136 mM).
The subject of data set [6] is Pseudomonas aeruginosa. The data set is described as follows: Inhibition of Pseudomonas aeruginosa PvdP tyrosinase mutant at 1 uM.
In data set [7] the target is Mushroom tyrosinase (Agaricus bisporus, UniProt O42713+Q00024+C7FF04+C7FF05). The data set is described as follows: Inhibition of mushroom tyrosinase.
The nature of data set [8]: (§1) Inhibition of PvdP tyrosinase in Pseudomonas aeruginosa PAO1 assessed as reduction in pyoverdin production incubated for 24 hrs in low iron medium. Summed up:
(§2)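 P. aeruginosa PAO1 grown 24 h in low-iron medium with a serial dilution of compound (200 - 0.79 µM; final DMSO 1%). Vehicle 1% DMSO as negative control. After incubation, pyoverdine read at 405 nm and cell growth at 600 nm.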

In data set [9] the test system is Pseudomonas aeruginosa PAO1. Described as §1. Summed up: as §2
Data set [10] in a line: Selectivity ratio of IC50 for mushroom tyrosinase to IC50 for Pseudomonas aeruginosa PvdP tyrosinase.
Data set [11] has as its system Pseudomonas aeruginosa. The data set is described as follows: Inhibition of Pseudomonas aeruginosa PvdP tyrosinase up to 100 uM relative to control. Particulars: dose microM <=100.

Usually IC50 stands for the point on the concentration scale where inhibition reaches its midpoint. The Km is the concentration of substrate that gives half-maximal velocity. For orientation: inhibition means the relative decrease from the control value, in per cent. On to `S=C(NCc1ccc(Cl)cc1)Nc1ccccc1`, for which the results for the IC50 in [1] (read-out: IC50), in data set [7] and in data set [8] were 0.57 µM, 328 µM and 44.9 µM, respectively. The results for the Vmax in data set [2] and in data set [3] were 0.0126 min⁻¹ and 0.0111 min⁻¹, respectively. Besides, the Km in [4] worked out at 1130 µM; in data set [5], 1140 µM. Further, the inhibition entry in data set [6] was “inactive”. In addition, the inhibition result in data set [9] is “Dose-dependent effect”. For the same molecule, the “Ratio IC50” value in data set [10] is reported as over 500.

Take `S=C(NCc1ccccc1)Nc1ccccc1`: in data set [1] (read-out: IC50), the half-maximal inhibitory concentration (IC50) stood at 19.4 µM. The same measure, in the same setting: with `S=C(NCc1ccc(Br)cc1)Nc1ccccc1` the figure was 23.5 µM; with `NC(=S)Nc1ccccc1` [PHENYLTHIOUREA], 174 µM.

Turning to `Cc1ccc(NC(=S)NCc2ccc(Cl)cc2)cc1`, the IC50 in data set [1] (read-out: IC50) was 22.3 µM. As for `S=C(NCc1ccccc1Cl)Nc1ccccc1`, the concentration for half-maximal inhibition (IC50) in data set [1] (read-out: IC50) was 7.9 µM; in data set [7], over 500 µM. In addition, the “Ratio IC50” value in data set [10] is on record as over 500.

In the case of `COc1ccc(CN=C(S)Nc2ccccc2)cc1`, the IC50 in data set [1] (read-out: IC50) amounted to 19.3 µM. In the case of `NC(=O)Nc1ccccc1` [PHENYLUREA], the IC50 entry in data set [1] was “Not Active”. This molecule displayed an inhibition in [11] of under 50%. As to `CNC(=S)Nc1ccccc1`, in data set [1], the IC50 entry is “Not Active”. On to `Fc1ccc(CNC(=S)Nc2ccccc2)cc1`, for which the concentration for half-maximal inhibition (IC50) in [1] (read-out: IC50) turned out to be 13.6 µM.

With `S=C(NCc1c(Cl)cccc1Cl)Nc1ccccc1`, the half-inhibitory concentration (IC50) in [1] (read-out: IC50) is 7.6 µM; in data set [7], over 500 µM. Besides, the “Ratio IC50” value in data set [10] is over 500. For the molecule `CN(C)c1ccc(NC(=S)NCc2ccc(Cl)cc2)cc1`, the half-maximal inhibitory concentration (IC50) in data set [1] (read-out: IC50) was 14.3 µM.

`C=CCNC(=S)Nc1ccccc1`: in [1], the half-inhibitory concentration (IC50) entry was “Not Active”. On to `Fc1ccc(CCNC(=S)Nc2ccccc2)cc1`, for which, in data set [1] (read-out: IC50), the IC50 was found to be 22.6 µM. For `Fc1cccc(Cl)c1NC(=S)Nc1ccccc1`, the half-maximal inhibitory concentration (IC50) result in data set [1] is on record as “Not Active”.
